Values after ≈ are worked out from the molar mass of the structure shown. Active and inactive are the calls of the source. No cut-off for these calls is given here.
Tests used:
Absidia [1] = assay: Antimicrobial activity against Absidia sp. assessed as percent of susceptible isolates after 24 hrs; assay type: functional
Absidia [2] = assay: Antimicrobial activity against Absidia sp. after 24 hrs; assay type: functional, organism-based
Summary of the method: (§1)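 Clinical zygomycete isolates tested by broth microdilution in microtiter format, in essential agreement with CLSI M38-A for filamentous fungi. The polyene and echinocandin were tested in antibiotic medium 3, and the other agents in RPMI 1640. Plates were incubated for 24 h at 35°C, and end points were read visually. The echinocandin end point was taken as the minimal effective concentration.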

Rhizopus arrhizus [3] = assay: Antimicrobial activity against Rhizopus arrhizus assessed as percent of susceptible isolates after 24 hrs; assay type: functional
Mucor circinelloides [4] = assay: Antimicrobial activity against Mucor circinelloides after 24 hrs; assay type: functional; summary of the method: as §1
Mucor [5] = assay: Antimicrobial activity against Mucor sp. after assessed as percent of susceptible isolates after 24 hrs; assay type: functional
Rhizomucor [6] = assay: Antimicrobial activity against Rhizomucor sp. after 24 hrs; assay type: functional; summary of the method: as §1
Rhizopus arrhizus [7] = assay: Antimicrobial activity against Rhizopus arrhizus after 24 hrs; assay type: functional; summary of the method: as §1
Cunninghamella [8] = assay: Antimicrobial activity against Cunninghamella sp. assessed as percent of susceptible isolates after 24 hrs; assay type: functional
Cunninghamella [9] = assay: Antimicrobial activity against Cunninghamella sp. after 24 hrs; assay type: functional; summary of the method: as §1
[10] = system: Rhizopus microsporus var. microsporus; assay: Antimicrobial activity against Rhizopus microsporus var. microsporus assessed as percent of susceptible isolates after 24 hrs; assay type: functional
Mucor circinelloides [11] = assay: Antimicrobial activity against Mucor circinelloides assessed as percent of susceptible isolates after 24 hrs; assay type: functional
Lichtheimia corymbifera [12] = assay: Antimicrobial activity against Absidia corymbifera assessed as percent of susceptible isolates after 24 hrs; assay type: functional
Apophysomyces elegans [13] = assay: Antimicrobial activity against Apophysomyces elegans assessed as percent of susceptible isolates after 24 hrs; assay type: functional
Rhizomucor [14] = assay: Antimicrobial activity against Rhizomucor sp. assessed as percent of susceptible isolates after 24 hrs; assay type: functional
Lichtheimia corymbifera [15] = assay: Antimicrobial activity against Absidia corymbifera after 24 hrs; assay type: functional; summary of the method: as §1
Mucor [16] = assay: Antimicrobial activity against Mucor sp. after 24 hrs; assay type: functional
Summary of the method: (§2)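 Broth microdilution of clinical isolates following CLSI M38-A for filamentous fungi. The polyene and echinocandin agents were tested in antibiotic medium 3, and the other agents in RPMI 1640. Plates were incubated 24 h at 35°C and end points read visually. The echinocandin end point was the minimal effective concentration (MEC); the others were MICs.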

Rhizopus [17] = assay: Antimicrobial activity against Rhizopus sp. assessed as percent of susceptible isolates after 24 hrs; assay type: functional
Rhizopus [18] = assay: Antimicrobial activity against Rhizopus sp. after 24 hrs; assay type: functional; summary of the method: as §2
Apophysomyces elegans [19] = assay: Antimicrobial activity against Apophysomyces elegans after 24 hrs; assay type: functional; summary of the method: as §1
[20] = system: Rhizopus microsporus var. rhizopodiformis; assay: Antimicrobial activity against Rhizopus microsporus var. rhizopodiformis assessed as percent of susceptible isolates after 24 hrs; assay type: functional
[21] = system: Rhizopus microsporus var. rhizopodiformis; assay: Antimicrobial activity against Rhizopus microsporus var. rhizopodiformis after 24 hrs; assay type: functional; summary of the method: as §2

| Structure (SMILES) | Activity (Absidia [1]) [%] | Activity (Absidia [2]) | Activity (Rhizopus arrhizus [3]) [%] | Activity (Mucor [5]) [%] | MIC50 (Rhizopus arrhizus [7]) [µg/mL] | Activity (Cunninghamella [8]) [%] | MIC50 (Cunninghamella [9]) [µg/mL] | Activity (Mucor circinelloides [11]) [%] | Activity (Lichtheimia corymbifera [12]) [%] | Activity (Apophysomyces elegans [13]) [%] | Activity (Rhizomucor [14]) [%] | MIC50 (Mucor [16]) [µg/mL] | MIC90 (Mucor [16]) [µg/mL] | Activity (Rhizopus [17]) [%] | MIC50 (Rhizopus [18]) [µg/mL] | MIC90 (Rhizopus [18]) [µg/mL] | Activity [20] [%] | Activity (Mucor circinelloides [4]) | Activity (Rhizomucor [6]) | Activity (Lichtheimia corymbifera [15]) | further results |
| --- | --- | --- | --- | --- | --- | --- | --- | --- | --- | --- | --- | --- | --- | --- | --- | --- | --- | --- | --- | --- | --- |
| C[C@@H]1[C@H](O)[C@@H](C)/C=C/C=C/C=C/C=C/C=C/C=C/C=C/[C@H](O[C@@H]2O[C@H](C)[C@@H](O)[C@H](N)[C@@H]2O)C[C@@H]2O[C@](O)(C[C@@H](O)C[C@@H](O)[C@H](O)CC[C@@H](O)C[C@@H](O)CC(=O)O[C@H]1C)C[C@H](O)[C@H]2C(=O)O [AMPHOTERICIN B] | 100 | inactive | 100 | 94 | 0.25 (≈ 0.271 µM) | 63 | 1 (≈ 1.08 µM) | 100 | 100 | 100 | 100 | 0.25 (≈ 0.271 µM) | 0.5 (≈ 0.541 µM) | 100 | 0.25 (≈ 0.271 µM) | 0.5 (≈ 0.541 µM) | 100 |  |  |  | MIC50 (Mucor circinelloides [4]): 0.25 µg/mL (≈ 0.271 µM); MIC50 (Rhizomucor [6]): 0.125 µg/mL (≈ 0.135 µM); MIC90 (Rhizopus arrhizus [7]): 0.25 µg/mL (≈ 0.271 µM); Activity [10]: 100%; MIC50 (Lichtheimia corymbifera [15]): 0.25 µg/mL (≈ 0.271 µM); MIC50 (Apophysomyces elegans [19]): 0.125 µg/mL (≈ 0.135 µM); MIC50 [21]: 0.25 µg/mL (≈ 0.271 µM); MIC90 [21]: 0.25 µg/mL (≈ 0.271 µM) |
| CC[C@H](C)C[C@H](C)CCCCCCCCC(=O)N[C@H]1C[C@@H](O)[C@@H](NCCN)NC(=O)[C@@H]2[C@@H](O)CCN2C(=O)[C@H]([C@H](O)CCN)NC(=O)[C@H]([C@H](O)[C@@H](O)c2ccc(O)cc2)NC(=O)[C@@H]2C[C@@H](O)CN2C(=O)[C@H]([C@@H](C)O)NC1=O [CASPOFUNGIN] | 0 | inactive | 0 | 0 | > 16 | 0 |  | 0 | 0 | 0 | 0 | > 16 | > 16 | 0 | > 16 | > 16 | 0 | inactive | inactive | inactive | Activity (Cunninghamella [9]): inactive; Activity (Apophysomyces elegans [19]): inactive; MIC50 [21]: > 16 µg/mL |
| OC(Cn1cncn1)(Cn1cncn1)c1ccc(F)cc1F [FLUCONAZOLE] |  | inactive | 0 | 0 |  | 0 |  | 0 |  | 0 | 0 | > 64 |  | 0 | > 64 | > 64 | 0 | inactive | inactive | inactive | Activity (Rhizopus arrhizus [7]): inactive; Activity (Cunninghamella [9]): inactive; Activity (Apophysomyces elegans [19]): inactive; Antimicrobial activity [21]: inactive |
| Nc1nc(=O)[nH]cc1F [FLUCYTOSINE] |  |  | 0 | 0 |  | 0 |  | 0 |  |  |  | > 64 |  | 0 |  |  | 0 | inactive |  |  | Activity (Rhizopus arrhizus [7]): inactive; Activity (Cunninghamella [9]): inactive; Activity (Rhizopus [18]): inactive; Activity [21]: inactive |
| CCC(C)n1ncn(-c2ccc(N3CCN(c4ccc(OC[C@H]5CO[C@](Cn6cncn6)(c6ccc(Cl)cc6Cl)O5)cc4)CC3)cc2)c1=O (some centres not stated) [ITRACONAZOLE] | 50 | inactive | 50 | 57 | 0.5 (≈ 0.709 µM) | 29 | 1 (≈ 1.42 µM) | 0 | 100 | 80 | 67 | 0.5 (≈ 0.709 µM) | > 8 | 62 | 0.5 (≈ 0.709 µM) | 4 (≈ 5.67 µM) | 60 | inactive | inactive | inactive | Activity [10]: 0%; MIC50 (Apophysomyces elegans [19]): 0.125 µg/mL (≈ 0.177 µM); MIC50 [21]: 0.5 µg/mL (≈ 0.709 µM) |
| CC(=O)N1CCN(c2ccc(OCC3COC(Cn4ccnc4)(c4ccc(Cl)cc4Cl)O3)cc2)CC1 (configuration not stated) [KETOCONAZOLE] |  | inactive | 0 | 33 |  | 0 |  | 0 |  |  |  |  |  | 83 | 1 (≈ 1.88 µM) |  | 0 | inactive | inactive | inactive | Activity (Rhizopus arrhizus [7]): inactive; Activity (Cunninghamella [9]): inactive; Activity (Mucor [16]): inactive; Activity (Apophysomyces elegans [19]): inactive; Activity [21]: inactive |
| CC[C@@H]([C@H](C)O)n1ncn(-c2ccc(N3CCN(c4ccc(OC[C@@H]5CO[C@@](Cn6cncn6)(c6ccc(F)cc6F)C5)cc4)CC3)cc2)c1=O [POSACONAZOLE] | 100 | inactive | 64 | 70 | 0.25 (≈ 0.357 µM) | 75 | 0.5 (≈ 0.713 µM) | 0 | 100 | 83 | 67 | 0.5 (≈ 0.713 µM) | 2 (≈ 2.85 µM) | 80 | 0.25 (≈ 0.357 µM) | 1 (≈ 1.43 µM) | 78 | inactive | inactive | inactive | MIC90 (Rhizopus arrhizus [7]): 1 µg/mL (≈ 1.43 µM); MIC50 (Apophysomyces elegans [19]): 0.03 µg/mL (≈ 0.0428 µM); MIC50 [21]: 0.25 µg/mL (≈ 0.357 µM) |
| C[C@@H](c1ncncc1F)[C@](O)(Cn1cncn1)c1ccc(F)cc1F [VORICONAZOLE] | 0 | inactive | 0 | 0 | > 8 | 10 | > 8 | 0 | 0 | 100 | 0 | > 8 | > 8 | 5 | 8 (≈ 22.9 µM) | > 8 | 0 | inactive | inactive | inactive | MIC90 (Cunninghamella [9]): > 8 µg/mL; Antimicrobial activity [21]: inactive |

— ChEMBL document CHEMBL1150793, “In vitro susceptibilities of 217 clinical isolates of zygomycetes to conventional and new antifungal agents” (2007)
